Activity calls are given as the source filed them. No cut-off for these calls is given here.
Assays:
[1] = biological target: T1, Glutamate receptor ionotropic, kainate (Rattus norvegicus) (UniProt P22756+Q01812+P42260+P42264+Q63273); experiment: Apparent dissociation constant of [3H]kainate from ionotropic glutamate receptor kainate of rat cortical slice at 100 uM; Inactive; type: protein-complex assay
Outline: (§1)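 Rat cortical slice preparation; test compound antagonism of depolarizations evoked by agonists N-methyl-D-aspartic acid, quisqualic acid or kainic acid, expressed as apparent Kb.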

[2] = biological target: T2, Glutamate NMDA receptor (Rattus norvegicus) (UniProt P35439+Q00959+Q00960+Q00961+Q62645+Q8VHN2+Q9R1M7); experiment: Apparent dissociation constant of [3H]-glycine from N-methyl-D-aspartate glutamate receptor in rat cortical slice preparation at 100 uM; Inactive; outline: as §1
Glutamate NMDA receptor [3] = experiment: Inhibition of [3H]glycine binding to glycine site of N-methyl-D-aspartate glutamate receptor in rat cortical membranes; type: cell membranes, Membrane
[4] = biological target: T3, Glutamate receptor ionotropic, AMPA (Rattus norvegicus) (UniProt P19491+P19492+P19493+P19490); experiment: Apparent dissociation constant of [3H]AMPA from Quisqualate receptor was determined in rat cortical slice preparation at 100 uM; Inactive; outline: as §1
[5] = biological target: T1, Glutamate receptor ionotropic, kainate (Rattus norvegicus); experiment: Apparent dissociation constant of [3H]kainate from Ionotropic glutamate receptor ionotropic kainate was determined in rat cortical slice preparation; outline: as §1
[6] = biological target: T2, Glutamate NMDA receptor (Rattus norvegicus); experiment: Apparent dissociation constant of [3H]glycine from N-methyl-D-aspartate glutamate receptor in rat cortical slice preparation expressed as log values.; outline: as §1
[7] = biological target: T2, Glutamate NMDA receptor (Rattus norvegicus); experiment: Apparent dissociation constant of [3H]-glycine from N-methyl-D-aspartate glutamate receptor in rat cortical slice at 30 uM; Inactive; outline: as §1
[8] = biological target: T3, Glutamate receptor ionotropic, AMPA (Rattus norvegicus); experiment: Apparent dissociation constant of [3H]-AMPA from Quisqualate receptor of rat cortical slice at 30 uM; Inactive; type: protein-complex assay; outline: as §1
[9] = biological target: T3, Glutamate receptor ionotropic, AMPA (Rattus norvegicus); experiment: Apparent dissociation constant of [3H]AMPA from quisqualate receptor of rat cortical slices; type: protein-complex assay; outline: as §1
[10] = biological target: Glutamate receptor ionotropic, kainate; experiment: Inhibition of [3H]-kainic acid binding to kainate receptor of rat cortical membrane
[11] = biological target: Glutamate receptor ionotropic, AMPA (Rattus norvegicus, UniProt P19490+P19491+P19492+P19493); experiment: Inhibition of [3H]-AMPA binding to AMPA receptor of rat cortical membrane
Glutamate NMDA receptor [12] = experiment: Inhibition of [3H]-glutamate binding to N-methyl-D-aspartate glutamate receptor of rat cortical membranes; type: cell membranes, Membrane

O=C(O)c1cc(O)c2cccc(Cl)c2n1
Kb [1]: inactive | Kb [2]: inactive | IC50 (Glutamate NMDA receptor [3]): > 100 µM | Kb [4]: inactive

Oc1nc2ccccc2nc1O
Kb [5]: > 100 µM | IC50 (Glutamate NMDA receptor [3]): 38.6 µM

O=C(O)c1cc(O)c2ccc(I)cc2n1
IC50 (Glutamate NMDA receptor [3]): 3.6 µM | -Log 1/Kb [6]: 4.33

Oc1nc2cc(Cl)c(Cl)cc2nc1O [2,3-DIHYDROXY-6,7-DICHLOROQUINOXALINE]
Kb [5]: 9 µM | IC50 (Glutamate NMDA receptor [3]): 3.1 µM

C=Cc1cccc2nc(C(=O)O)cc(O)c12
IC50 (Glutamate NMDA receptor [3]): > 100 µM

COc1nc2cc(C)c(C)cc2nc1O
Kb [5]: 86 µM | Kb [7]: inactive | IC50 (Glutamate NMDA receptor [3]): > 100 µM | Kb [8]: inactive

O=C(O)c1cc(O)c2c(C(F)(F)F)cc(C(F)(F)F)cc2n1
IC50 (Glutamate NMDA receptor [3]): > 100 µM

O=C(O)c1cc(O)c2c(Cl)cccc2n1
Kb [5]: > 100 µM | IC50 (Glutamate NMDA receptor [3]): 5.2 µM | -Log 1/Kb [6]: 4.43

O=C(O)c1cc(O)c2c([N+](=O)[O-])cc([N+](=O)[O-])cc2n1
IC50 (Glutamate NMDA receptor [3]): > 100 µM

O=C(O)CNc1cc(Cl)cc(Cl)c1
IC50 (Glutamate NMDA receptor [3]): 49 µM | Kb [4]: inactive

CCCCc1cccc2nc(C(=O)O)cc(O)c12
IC50 (Glutamate NMDA receptor [3]): > 100 µM | -Log 1/Kb [6]: 3.31

CCc1cc(Cl)cc2nc(C(=O)O)cc(O)c12
IC50 (Glutamate NMDA receptor [3]): 0.26 µM | -Log 1/Kb [6]: 6

O=C(O)c1cc(O)c2ccc(C(F)(F)F)cc2n1
-Log 1/Kb [6]: 3.52

O=C(O)c1cc(O)c2c(I)cccc2n1
IC50 (Glutamate NMDA receptor [3]): 0.63 µM | -Log 1/Kb [6]: 5.12

Cc1cc(I)cc2nc(C(=O)O)cc(O)c12
IC50 (Glutamate NMDA receptor [3]): 1.2 µM | -Log 1/Kb [6]: 5.05

CCCCc1ccc2c(O)cc(C(=O)O)nc2c1
IC50 (Glutamate NMDA receptor [3]): > 100 µM

O=C(O)c1cc(O)c2c(I)cc(Cl)cc2n1
IC50 (Glutamate NMDA receptor [3]): 0.032 µM | -Log 1/Kb [6]: 6.4

Oc1nc2cc(Cl)cc(Cl)c2nc1O
Kb [5]: 22 µM | IC50 (Glutamate NMDA receptor [3]): 3.4 µM

O=C(O)c1cc(O)c2cc([N+](=O)[O-])ccc2n1
Kb [5]: 49 µM | Kb [2]: inactive | Kb [9]: 52 µM

Oc1nc2cccc(Cl)c2nc1O
Kb [5]: > 100 µM | IC50 (Glutamate NMDA receptor [3]): 56.3 µM

O=C(O)C(=O)Nc1cc(Cl)cc(Cl)c1
IC50 (Glutamate NMDA receptor [3]): 6.8 µM | Kb [4]: inactive

O=C(O)c1cc(O)c2c(Cl)c(Cl)c(Cl)cc2n1
Kb [5]: 14 µM | IC50 (Glutamate NMDA receptor [3]): 2.4 µM

O=C(O)c1cc(O)c2ccc(Cl)cc2n1 [7-CHLOROKYNURENIC ACID]
IC50 [10]: > 1000 µM | IC50 [11]: 153 µM | Kb [5]: 50 µM | IC50 (Glutamate NMDA receptor [12]): 169 µM | IC50 (Glutamate NMDA receptor [3]): 0.56 µM | -Log 1/Kb [6]: 5.15

O=[N+]([O-])c1ccc2nc(O)c(O)nc2c1
Kb [5]: 4.6 µM | IC50 (Glutamate NMDA receptor [3]): 8.3 µM

Cc1cc2nc(O)c(O)nc2cc1C
Kb [5]: 27 µM

Cc1cc(I)c2c(O)cc(C(=O)O)nc2c1
IC50 (Glutamate NMDA receptor [3]): 0.27 µM | -Log 1/Kb [6]: 6

C=Cc1ccc2c(O)cc(C(=O)O)nc2c1
IC50 (Glutamate NMDA receptor [3]): > 100 µM | -Log 1/Kb [6]: 3.58

O=C(O)c1cc(O)c2cc(I)ccc2n1
Kb [5]: 37 µM | Kb [9]: 56 µM

O=C(O)c1nc2cc(Cl)ccc2[nH]1
IC50 (Glutamate NMDA receptor [3]): 5.6 µM

Cc1cc(Br)c2c(O)cc(C(=O)O)nc2c1
IC50 (Glutamate NMDA receptor [3]): 0.82 µM | -Log 1/Kb [6]: 5.68

CCCc1cccc2nc(C(=O)O)cc(O)c12
-Log 1/Kb [6]: 3.4

O=C(O)c1cc(O)c2cc(F)ccc2n1
Kb [5]: 55 µM | Kb [9]: 48 µM

COc1ccc2c(O)cc(C(=O)O)nc2c1
IC50 (Glutamate NMDA receptor [3]): > 100 µM

CC(C)c1ccc2c(O)cc(C(=O)O)nc2c1
IC50 (Glutamate NMDA receptor [3]): > 100 µM

CCc1cccc2nc(C(=O)O)cc(O)c12
IC50 (Glutamate NMDA receptor [3]): 4.8 µM | -Log 1/Kb [6]: 5.26

Cc1cc2c(cc1C)n(C)c(=O)c(=O)n2C
IC50 (Glutamate NMDA receptor [3]): > 100 µM

From ChEMBL document CHEMBL1125652, “Kynurenic acid derivatives. Structure-activity relationships for excitatory amino acid antagonism and identification of potent and selective antagonists at the glycine site on the N-methyl-D-aspartate receptor” (J Med Chem, 1991)
